Results pooled from the literature.
Protocols differ between the studies behind these lines.
Target: Serine/threonine-protein kinase PLK3 (PLK3, Homo sapiens, UniProt Q9H4B4)

| Compound | observed | action | technique | concentration | measurement | value |
| --- | --- | --- | --- | --- | --- | --- |
| COc1cc(-c2cc(-c3ccc(N4CCNCC4)cc3)cnc2C)cc(OC)c1OC | enzyme activity | inhibitor |  | 0.1 µM | inhibition | 4% |
| CCN(CC)c1ccc(C2=NNC(=O)CC2C)cc1[N+](=O)[O-] (stereo not shown) | enzyme activity | inhibitor |  | 10 µM | remaining activity | 104% |
| O=C(N1CCS(=O)(=O)CC1)N1C[C@H](c2ccc(OC(F)(F)F)cc2)C[C@H](c2nc(C3CC3)no2)C1 | cell-free assay |  | competition with immobilised ligand | 1 µM | remaining binding | 98% |
| CCN(CC)CCNC(=O)c1c(C)[nH]c(/C=C2\C(=O)Nc3ccc(F)cc32)c1C | enzyme activity | inhibitor |  | 10 µM | inhibition | -4% |
| O=C1Nc2ccc(Cl)cc2C1=Cc1cc(Cl)c(O)c(Cl)c1 | cell-free assay |  |  | 0.5 µM | remaining signal | 98.2% |
| CNC(=O)Nc1ccc2c(c1)[C@@]1(CC2)OC(=O)N(CC(=O)N(Cc2ccc(F)cc2)[C@@H](C)C(F)(F)F)C1=O | cell-free assay |  | competition with immobilised ligand | 1 µM | remaining binding | 84% |
| Cc1ccc(NC(=O)c2ccc(C)c(C(F)(F)F)c2)cc1C#Cc1nn(C2CCC(O)CC2)c2ncnc(N)c12 (stereo not shown) | cell-free assay |  |  | 10 µM | remaining signal | 93% |
| O=C(CSc1nc2nccnc2c(=O)n1CCc1ccccc1)Nc1nccs1 | enzyme activity | inhibitor |  | 10 µM | inhibition | 4% |
| O=C1NC(c2ccccn2)Sc2ccccc21 (stereo not shown) | cell-free assay |  | competition with immobilised ligand | 1 µM | remaining binding | 88% |
| O=C1NC(=O)c2cc(Nc3ccc(F)cc3)c(Nc3ccc(F)cc3)cc21 | cell-free assay |  |  | 0.5 µM | remaining signal | 98% |
| COc1ccc2c(O[C@@H]3C[C@H]4C(=O)N[C@]5(C(=O)O)CC5/C=C\CCCCC[C@H](NC(=O)OC5CCCC5)C(=O)N4C3)cc(-c3csc(NC(=O)C(C)C)n3)nc2c1C (stereo partly shown) | cell-free assay |  | competition with immobilised ligand | 1 µM | remaining binding | 79% |
| CC(C)(C)c1nc2c(s1)c1nc(N)ncc1c1ccc(NS(=O)(=O)c3c(F)cccc3F)c(F)c12 | enzyme activity | inhibitor | radiometric | 1 µM | remaining activity | 91% |
| CCS(=O)(=O)c1cc2cc(C[C@@](O)(CC(C)(C)c3ccc(F)cc3C(N)=O)C(F)(F)F)[nH]c2cn1 | cell-free assay |  | competition with immobilised ligand | 1 µM | remaining binding | 99% |
| CNC(=O)c1cc(Oc2ccc(NC(=O)Nc3ccc(Cl)c(C(F)(F)F)c3)cc2)ccn1 | enzyme activity | inhibitor |  | 10 µM | inhibition | -14% |
| Cc1ccc(C(=O)Nc2ccc(CN3CCN(C)CC3)c(C(F)(F)F)c2)cc1C#Cc1cnc2cccnn12 | enzyme activity | inhibitor |  | 23.5 nM | remaining activity | 89% |
| Cc1cnc(NC2CCOCC2)nc1-n1cnc(C(=O)NC(CN)c2cc(F)cc(Cl)c2)c1 (stereo not shown) | enzyme activity | inhibitor | radiometric | 1 µM | remaining activity | 88% |
| C[C@@]1(Cc2ccc(C#N)cc2)C(=O)N(c2cc(Cl)cc(Cl)c2)c2ncc(C(=O)NC3(c4nc(C5CCC5)no4)CC3)n21 | cell-free assay |  | competition with immobilised ligand | 1 µM | remaining binding | 100% |
| Cc1ccc(Nc2nccc(N(C)c3ccc4c(C)n(C)nc4c3)n2)cc1S(N)(=O)=O | enzyme activity | inhibitor |  | 0.3 µM | inhibition | -9% |
| CC(C)(O)[C@H]1CC[C@H](Nc2ccc3ncc(-c4cccc(C(F)(F)F)c4)n3n2)CC1 | enzyme activity | inhibitor |  | 1 µM | remaining activity | 102% |
| CCCOc1ccc([C@H]2[C@H](C(=O)O)[C@@H](c3ccc4c(c3)OCO4)CN2CC(=O)Nc2c(CC)cccc2CC)cc1 | cell-free assay |  | competition with immobilised ligand | 1 µM | remaining binding | 83% |
| COc1cc2ncnc(Nc3ccc(Oc4ccccc4)cc3C)c2cc1OC | enzyme activity | inhibitor |  | 1 µM | inhibition | -1% |
| Nc1cnc(N2CCc3cc(S(=O)(=O)Nc4c(F)cc(Cl)cc4F)cc(N4CCCC4=O)c32)nc1 | cell-free assay |  | competition with immobilised ligand | 1 µM | remaining binding | 100% |
| N#CCCc1ccc2c(c1)-c1[nH]c3ccc([N+](=O)[O-])cc3c1CC(=O)N2 | cell-free assay |  |  | 0.5 µM | remaining signal | 99.7% |
| Nc1ncnc2occ(-c3ccc(NC(=O)Nc4cc(C(F)(F)F)ccc4F)cc3)c12 | cell-free assay | inhibitor |  | 20 µM | remaining signal | 0.05% |
| O=C(Nc1cnn(-c2csc(C(=O)NC3COC3)c2)c1)Nc1c(F)cccc1Cl | enzyme activity | inhibitor |  | 5 µM | remaining activity | 96% |
